Measured values taken from ChEMBL document CHEMBL4251614, “Development of inhibitors of receptor protein tyrosine phosphatase β/ζ (PTPRZ1) as candidates for CNS disorders” (Eur J Med Chem, 2018).
Active and inactive are the calls of the source.

Columns and labels:
[1] = target: T1, Receptor-type tyrosine-protein phosphatase zeta (Homo sapiens, UniProt P23471); experiment: Inhibition of human recombinant PTPRZ1 using pNPP as substrate at 1 uM by fluorescence spectrometric analysis relative to control
T1 sequence (P23471 whole entry): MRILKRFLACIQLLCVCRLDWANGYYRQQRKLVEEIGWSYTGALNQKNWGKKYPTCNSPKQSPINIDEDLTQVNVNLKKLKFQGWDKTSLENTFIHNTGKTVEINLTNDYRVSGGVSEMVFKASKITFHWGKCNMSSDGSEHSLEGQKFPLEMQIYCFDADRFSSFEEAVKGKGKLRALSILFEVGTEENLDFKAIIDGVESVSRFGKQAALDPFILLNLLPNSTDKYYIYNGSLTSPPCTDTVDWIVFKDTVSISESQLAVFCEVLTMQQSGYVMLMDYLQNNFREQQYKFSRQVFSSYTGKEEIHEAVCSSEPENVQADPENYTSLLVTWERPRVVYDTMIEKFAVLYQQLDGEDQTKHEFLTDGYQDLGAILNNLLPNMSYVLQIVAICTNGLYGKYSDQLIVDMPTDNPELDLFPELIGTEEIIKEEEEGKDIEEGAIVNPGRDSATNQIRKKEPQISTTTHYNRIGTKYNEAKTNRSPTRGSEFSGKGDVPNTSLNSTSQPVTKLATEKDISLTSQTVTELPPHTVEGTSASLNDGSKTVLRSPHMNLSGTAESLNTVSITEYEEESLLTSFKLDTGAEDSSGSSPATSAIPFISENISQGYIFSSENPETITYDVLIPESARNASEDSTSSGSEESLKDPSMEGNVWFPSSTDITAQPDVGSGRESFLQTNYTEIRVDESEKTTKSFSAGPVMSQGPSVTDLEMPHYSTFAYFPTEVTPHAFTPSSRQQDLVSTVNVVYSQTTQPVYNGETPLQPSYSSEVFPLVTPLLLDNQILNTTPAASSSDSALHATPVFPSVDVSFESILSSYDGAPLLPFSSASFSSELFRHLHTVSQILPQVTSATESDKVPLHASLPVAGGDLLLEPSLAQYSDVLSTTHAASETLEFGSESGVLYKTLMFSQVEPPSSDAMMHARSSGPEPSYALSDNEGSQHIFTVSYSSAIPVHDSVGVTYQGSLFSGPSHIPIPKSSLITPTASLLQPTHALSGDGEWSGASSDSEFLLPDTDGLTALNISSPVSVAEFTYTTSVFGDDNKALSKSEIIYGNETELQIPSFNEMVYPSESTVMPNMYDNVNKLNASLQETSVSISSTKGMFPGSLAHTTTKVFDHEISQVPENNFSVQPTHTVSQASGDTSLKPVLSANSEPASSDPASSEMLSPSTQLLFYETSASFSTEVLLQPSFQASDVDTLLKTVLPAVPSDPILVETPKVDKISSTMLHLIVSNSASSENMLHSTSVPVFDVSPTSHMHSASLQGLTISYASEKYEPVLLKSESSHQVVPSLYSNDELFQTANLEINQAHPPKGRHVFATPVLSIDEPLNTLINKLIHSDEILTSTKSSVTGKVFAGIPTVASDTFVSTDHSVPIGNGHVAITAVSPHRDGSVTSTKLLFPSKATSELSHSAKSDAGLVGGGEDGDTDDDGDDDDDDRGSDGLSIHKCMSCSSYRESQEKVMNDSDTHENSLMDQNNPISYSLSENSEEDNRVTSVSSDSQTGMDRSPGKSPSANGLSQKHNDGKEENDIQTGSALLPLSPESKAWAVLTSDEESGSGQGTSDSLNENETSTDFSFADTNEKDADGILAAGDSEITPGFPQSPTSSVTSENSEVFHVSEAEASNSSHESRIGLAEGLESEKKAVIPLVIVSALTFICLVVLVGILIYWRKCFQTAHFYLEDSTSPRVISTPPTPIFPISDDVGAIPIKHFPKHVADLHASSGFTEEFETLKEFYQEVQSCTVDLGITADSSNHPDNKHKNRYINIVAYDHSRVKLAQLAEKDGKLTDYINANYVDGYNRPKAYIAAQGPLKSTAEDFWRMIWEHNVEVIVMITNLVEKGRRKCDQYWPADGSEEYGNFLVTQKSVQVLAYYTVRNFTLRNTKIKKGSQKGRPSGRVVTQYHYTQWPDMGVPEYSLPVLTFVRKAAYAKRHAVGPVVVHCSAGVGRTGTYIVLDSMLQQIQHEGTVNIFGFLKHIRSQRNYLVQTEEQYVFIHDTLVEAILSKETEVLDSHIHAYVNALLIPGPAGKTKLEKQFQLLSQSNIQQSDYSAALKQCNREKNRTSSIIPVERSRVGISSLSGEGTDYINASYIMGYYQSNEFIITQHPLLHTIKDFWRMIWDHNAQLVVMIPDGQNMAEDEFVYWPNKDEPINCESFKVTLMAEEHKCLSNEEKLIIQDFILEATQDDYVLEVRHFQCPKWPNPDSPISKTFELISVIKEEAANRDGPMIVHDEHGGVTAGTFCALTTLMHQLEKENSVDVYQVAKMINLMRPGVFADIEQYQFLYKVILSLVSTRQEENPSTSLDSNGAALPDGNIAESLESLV
Outline: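 Screening used single-point testing at 1.0 μM against 0.1 μM human recombinant PTPRZ1 with p-NPP substrate. Phosphate release was detected with a phosphate sensor reagent by fluorescence (excitation 430 nm, emission 450 nm). The cutoff for activity was at least 10% inhibition of phosphatase activity.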

[2] = target: T1, Receptor-type tyrosine-protein phosphatase zeta; experiment: Inhibition of PTPRZ1 in human HeLa cells assessed as increase in EGF-induced tryrosine phosphorylation at 0.1 to 10 uM incubated for 10 mins after EGF stimulation for 10 mins by ELISA relative to control; assay type: cell-based
Outline: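 HeLa cells were grown in RPMI-1640 with 10% FBS and seeded at 2 × 10^4 cells/well in triplicate. After 24 h serum starvation, cells received 50 ng/mL EGF for 10 min, then compound at 0.1, 1.0 or 10.0 μM for 10 min, against 0.25% DMSO control. Total phosphotyrosine was measured by a tyrosine-phosphorylation ELISA kit. A rise of at least 10% was the selection criterion.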

[3] = target: T1, Receptor-type tyrosine-protein phosphatase zeta; experiment: Inhibition of human recombinant PTPRZ1 using pNPP as substrate by fluorescence spectrometric analysis
Outline: (§1)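 Human recombinant enzyme (PTPRZ1 or PTP1B) was used at 0.1 μM with p-NPP substrate. Released phosphate was detected with a phosphate sensor reagent as a fluorescence increase (excitation 430 nm, emission 450 nm). IC50 was derived from compound concentrations of 0.001–100 μM.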

[4] = target: T2, Tyrosine-protein phosphatase non-receptor type 1 (Homo sapiens, UniProt P18031); experiment: Inhibition of human recombinant PTP1B using pNPP as substrate by fluorescence spectrometric analysis; outline: as §1
T2 sequence (P18031 whole entry): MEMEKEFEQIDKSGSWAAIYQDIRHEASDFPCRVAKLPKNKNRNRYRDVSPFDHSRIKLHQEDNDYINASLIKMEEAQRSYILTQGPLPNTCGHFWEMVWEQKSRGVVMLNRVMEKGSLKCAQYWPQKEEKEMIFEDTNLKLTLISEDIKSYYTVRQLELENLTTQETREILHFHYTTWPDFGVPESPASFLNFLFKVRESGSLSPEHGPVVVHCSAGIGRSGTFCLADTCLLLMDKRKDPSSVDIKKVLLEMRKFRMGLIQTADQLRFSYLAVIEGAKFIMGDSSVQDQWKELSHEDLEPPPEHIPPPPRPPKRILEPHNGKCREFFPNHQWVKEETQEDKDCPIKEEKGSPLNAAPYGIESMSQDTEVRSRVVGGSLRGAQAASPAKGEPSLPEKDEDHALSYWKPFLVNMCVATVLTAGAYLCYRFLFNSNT

[5] = target: T1, Receptor-type tyrosine-protein phosphatase zeta; experiment: Inhibition of PTPRZ1 (unknown origin) using pNPP as substrate preincubated for 15 mins followed by substrate addition measured after 10 mins by spectrophotometric analysis
[6] = target: T1, Receptor-type tyrosine-protein phosphatase zeta; experiment: Inhibition of PTPRZ1 in human SH-SY5Y cells assessed as increase in Alk tryrosine 1278 phosphorylation at 1 to 10 uM after 20 mins by Western blot analysis relative to control; assay type: cell-based
Outline: (§2)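 Human SH-SY5Y cells were grown in EMEM/F12 (1:1) with 10% FBS at 37 °C, 5% CO2, then switched to serum-free medium. They were treated for 20 min with 1.0, 5.0 or 10.0 μM compound or DMSO vehicle. Lysates (20 μg protein) were western blotted for phospho-TrkA Y490 and phospho-ALK Y1278, reprobed for total TrkA/ALK, detected by ECL and quantified by densitometry. Data are mean ± S.E.M., ANOVA/Tukey.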

[7] = Drug level in mouse plasma at 60 mg/kg after 1 hr by GC-MS analysis; assay type: ADME, organism-based
Outline: (§3)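 Mice were dosed at 60 mg/kg by oral gavage and killed 1 h later. Brain and plasma were analyzed by GC-MS (EI at 70 eV, full scan m/z 50–600). Plasma (100 μL) was precipitated with three volumes of cold methanol, dried and reconstituted in heptane. The reference was a standard serially half-diluted in heptane from 5 μg/mL. Concentrations were a preliminary estimate.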

[8] = Drug level in mouse brain at 60 mg/kg after 1 hr by GC-MS analysis; assay type: ADME, organism-based; conditions: read-out: Drug uptake; outline: as §3
PC-12 = experiment: Cytoprotective activity against amphetamine-induced toxicity in rat PC12 cells at 1 uM after 20 hrs by MTT assay; assay type: functional, cell-based
Outline: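 Rat PC12 cells were grown in RPMI-1640 with 10% FBS at 10^4 cells/well. They were incubated for 20 h with 1.0 mM amphetamine plus 1.0 μM compound. Viability was read by MTT: cells were washed, given medium with MTT (20 μL of a 5 mg/mL stock) for 4 h, solubilized in DMSO, and absorbance read at 570 nm. Data are mean ± S.E.M., compared by one-way ANOVA with Tukey's test.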

[9] = target: T1, Receptor-type tyrosine-protein phosphatase zeta; experiment: Inhibition of PTPRZ1 in human SH-SY5Y cells assessed as increase in TrkA tryrosine 490 phosphorylation at 1 to 10 uM after 20 mins by Western blot analysis relative to control; assay type: cell-based; outline: as §2

| inhibition [1] | inhibition [2] | IC50 [3] [µM] | Structure (SMILES) | also measured |
| --- | --- | --- | --- | --- |
| inactive | ≥ 10% |  | FC(F)(F)Sc1ccc(CNc2ccc(SC(F)(F)F)cc2)cc1 |  |
| ≥ 10% | ≥ 10% | > 100 | O=C(NCc1ccc(SC(F)(F)F)cc1)c1ccc(SC(F)(F)F)cc1 | IC50 [4]: Not Active |
| inactive | ≥ 10% |  | O=C(Cc1ccc(S(=O)(=O)C(F)(F)F)cc1)NCc1ccc(S(=O)(=O)C(F)(F)F)cc1 |  |
| inactive | ≥ 10% |  | O=C(Nc1ccc(SC(F)(F)F)cc1)c1ccc(SC(F)(F)F)cc1 |  |
| ≥ 10% | ≥ 10% | 0.1 | FC(F)(F)Sc1ccc(CNCc2ccc(SC(F)(F)F)cc2)cc1 | IC50 ([4]; read-out: IC50): 0.7 µM |
| ≥ 10% | ≥ 10% | 5 | FC(F)(F)Sc1ccc(NCc2ccccc2)cc1 | IC50 ([4]; read-out: IC50): 1 µM |
| inactive | ≥ 10% |  | O=C(Cc1ccc(SC(F)(F)F)cc1)Nc1ccc(SC(F)(F)F)cc1 |  |
| inactive | < 10% |  | FC(F)(F)Sc1ccc(OCc2ccncc2)cc1 |  |
| inactive | inactive |  | O=S(=O)(c1ccc(COc2ccc(S(=O)(=O)C(F)(F)F)cc2)cc1)C(F)(F)F | IC50 [5]: 3.5 µM |
| ≥ 10% | ≥ 10% | 0.1 | FC(F)(F)Sc1ccc(COc2ccc(SC(F)(F)F)cc2)cc1 | fold change (FC) [6]: 2; concentration at 1 h [7]: 100 to 300 ng/mL; concentration at 1 h [8]: 500 to 1000 ng/mL; Activity (PC-12): Active; fold change (FC) [9]: 2 to 3; IC50 [4]: Not Active |
| inactive | inactive |  | O=C(Nc1ccc(S(=O)(=O)C(F)(F)F)cc1)c1ccc(S(=O)(=O)C(F)(F)F)cc1 |  |
| < 10% | ≥ 10% |  | FC(F)(F)Sc1ccc(CN(Cc2ccc(SC(F)(F)F)cc2)Cc2ccc(SC(F)(F)F)cc2)cc1 |  |
|  | inactive |  | FC(F)(F)Sc1ccc(CNCc2ccccc2)cc1 |  |
| ≥ 10% | ≥ 10% | > 10 | O=C(Cc1ccc(S(=O)(=O)C(F)(F)F)cc1)Nc1ccc(S(=O)(=O)C(F)(F)F)cc1 | IC50 [4]: Not Active |
| ≥ 10% | ≥ 10% | 0.8 | O=C(Cc1ccc(SC(F)(F)F)cc1)NCc1ccc(SC(F)(F)F)cc1 | IC50 [4]: Not Active |
|  | inactive |  | FC(F)(F)Sc1ccc(NCc2ccc(Cl)cc2)cc1 |  |
| inactive | inactive |  | O=S(=O)(c1ccc(OCc2ccc(SC(F)(F)F)cc2)cc1)C(F)(F)F | fold change (FC) [9]: 2 to 3 |
